Data set [1] can be described thus: Retardation factor of the compound using chloroform-acetone at ratio of 9:1 as solvent system by thin layer chromatography. Type of data set: physicochemical.
The target in data set [2] is Aldo-keto reductase family 1 member B1 (Rattus norvegicus, UniProt P07943). Briefly: Inhibition of aldose reductase in rat lens by spectrophotometer analysis. The gist of the method: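 Crude enzyme from rat lens homogenized in 9 volumes 100 mM potassium phosphate pH 6.2, spun 15,000 × g for 30 min at 4 °C, supernatant used. Assay in 50 mM potassium phosphate pH 6.2 with 0.4 M lithium sulphate, 5 mM β-mercaptoethanol, 10 mM DL-glyceraldehyde, 0.1 mM NADPH, at 37 °C. DMSO-dissolved compound preincubated 5 min, reaction started with NADPH, read spectrophotometrically, triplicate. IC50 by non-linear regression of % inhibition vs log concentration.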

The test system of another data set is Rattus norvegicus. Description: Antihyperglycemic activity in glucose-fed hyperglycaemic Wistar albino rat assessed as inhibition of postprandial hyperglycemia at 0.05 mM/kg, po administered via gavage 30 mins prior to glucose challenge measured 60 mins after glucose load. Type of data set: functional. The arrangement: scale not given: the % may be the effect or the level left. Put shortly:
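Rats fasted at least 16 h with water available, groups of six. Vehicle 1% w/v CMC in distilled water, 10 ml/kg, given orally. Glucose load 3 g/kg 30 min after treatment. Retro-orbital blood sampled just before and 60 min after the load. Glucose tolerance by AUC, percent activity from AUC against vehicle group, Dunnett's test.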

Data set [3] can be described thus: Retardation factor of the compound using toulene-ethyl acetate-formic acid at ratio of 5:4:1 as solvent system by thin layer chromatography. Format: physicochemical.
Data set [4] is described as follows: Retardation factor of the compound using chloroform-acetone at ratio of 8:2 as solvent system by thin layer chromatography. Type of data set: physicochemical.

Molecules are shown by their SMILES.

What is called IC50 is the concentration that gives 50% inhibition. Turning to `Cc1ccc(C2CC(c3ccc(N(C)C)cc3)=NN2c2ccc(S(=O)(=O)NC(=S)NCc3ccccc3)cc2)cc1` (centres undefined), in data set [1], the Rf is reported as 0.9. The IC50 in data set [2] (read-out: IC50) was 69.9 nM. The Activity in the data set on Rattus norvegicus amounted to 21.7%.

As for `CN(C)c1ccc(C2=NN(c3ccc(S(=O)(=O)NC(=O)NCc4ccccc4)cc3)C(c3ccccc3)C2)cc1` (centres undefined), in data set [2], the concentration for half-maximal inhibition (IC50) entry is on record as “Not Active”. Moreover, the Activity in the data set with Rattus norvegicus is listed as 15.5%. In data set [3], the Rf is reported as 0.85.

On to `CN(C)c1ccc(C2=NN(c3ccc(S(=O)(=O)NC(=O)NCc4ccccc4)cc3)C(c3ccc(Cl)cc3)C2)cc1` (centres undefined), for which, in the data set on Rattus norvegicus, the Activity is given as 6.7%. Also, the Rf in data set [3] came to 0.78.

On to `COc1ccc(C2CC(c3ccc(N(C)C)cc3)=NN2c2ccc(S(=O)(=O)NC(=O)NCc3ccccc3)cc2)cc1` (centres undefined), for which, in data set [2], the half-maximal inhibitory concentration (IC50) result is “Not Active”. Besides, in the data set with Rattus norvegicus, the Activity was 17.5%. Besides, in data set [3], the Rf is recorded as 0.7.

Regarding `Cc1ccc(C2CC(c3ccc(N(C)C)cc3)=NN2c2ccc(S(=O)(=O)NC(=O)NCc3ccccc3)cc2)cc1` (centres undefined), the Activity in the data set with Rattus norvegicus is 12%. Besides, in data set [4], the Rf amounted to 0.88.

On to `CN(C)c1ccc(C2=NN(c3ccc(S(=O)(=O)NC(=O)NCc4ccccc4)cc3)C(c3ccccc3Cl)C2)cc1` (centres undefined), for which the IC50 result in data set [2] was “Not Active”. In addition, the Activity in the data set on Rattus norvegicus came to 4.7%. For the same compound, the Rf in data set [3] was determined as 0.79.

Turning to `COc1ccc(C2CC(c3ccc(N(C)C)cc3)=NN2c2ccc(S(=O)(=O)NC(=O)NCc3ccccc3)cc2)cc1OC` (centres undefined), in the data set with Rattus norvegicus, the Activity is 18%. The Rf in data set [3] came out at 0.56.

As to `COc1cc(C2CC(c3ccc(N(C)C)cc3)=NN2c2ccc(S(=O)(=O)NC(=O)NCc3ccccc3)cc2)cc(OC)c1OC` (centres undefined), the Rf in data set [1] came out at 0.83. The Activity in the data set on Rattus norvegicus is on record as 29.3%.

In the case of `CN(C)c1ccc(C2=NN(c3ccc(S(=O)(=O)NC(=S)NCc4ccccc4)cc3)C(c3ccccc3)C2)cc1` (centres undefined), in data set [2] (read-out: IC50), the half-maximal inhibitory concentration (IC50) came to 90.1 nM. In addition, the Activity in the data set on Rattus norvegicus is given as 24.2%. In addition, the Rf in data set [3] is reported as 0.88.

For the compound `CN(C)c1ccc(C2=NN(c3ccc(S(=O)(=O)NC(=S)NCc4ccccc4)cc3)C(c3ccc(Cl)cc3)C2)cc1` (centres undefined), the Activity in the data set with Rattus norvegicus came to 4.2%. In addition, the Rf in data set [3] was found to be 0.87.

Regarding `COc1ccc(C2CC(c3ccc(N(C)C)cc3)=NN2c2ccc(S(=O)(=O)NC(=S)NCc3ccccc3)cc2)cc1` (centres undefined), the Activity in the data set on Rattus norvegicus was found to be 11.7%. Moreover, the Rf in data set [3] came out at 0.65.

In the case of `CN(C)c1ccc(C2=NN(c3ccc(S(=O)(=O)NC(=S)NCc4ccccc4)cc3)C(c3ccccc3Cl)C2)cc1` (centres undefined), in data set [2] (read-out: IC50), the half-maximal inhibitory concentration (IC50) is 85 nM. The Activity in the data set on Rattus norvegicus stood at 15.3%. In addition, in data set [3], the Rf was 0.75.

As to `COc1cc(C2CC(c3ccc(N(C)C)cc3)=NN2c2ccc(S(=O)(=O)NC(=S)NCc3ccccc3)cc2)cc(OC)c1OC` (centres undefined), the Activity in the data set on Rattus norvegicus was 28.6%. Also, in data set [3], the Rf is recorded as 0.92.

On to `CCCCNC(=S)NS(=O)(=O)c1ccc(N2N=C(c3ccc(N(C)C)cc3)CC2c2ccccc2)cc1` (centres undefined), for which the IC50 in data set [2] (read-out: IC50) stood at 43 nM. Further, the Activity with Rattus norvegicus is recorded as 10.5%. Also, the Rf in data set [3] was 0.88.

In the case of `CCCCNC(=S)NS(=O)(=O)c1ccc(N2N=C(c3ccc(N(C)C)cc3)CC2c2ccc(Cl)cc2)cc1` (centres undefined), the IC50 in data set [2] (read-out: IC50) is 17.5 nM. Besides, the Activity in the data set with Rattus norvegicus was found to be 18.9%. Besides, the Rf in data set [3] stood at 0.66.

As to `CCCCNC(=S)NS(=O)(=O)c1ccc(N2N=C(c3ccc(N(C)C)cc3)CC2c2ccc(OC)cc2)cc1` (centres undefined), in the data set on Rattus norvegicus, the Activity is recorded as 17.2%. Moreover, the Rf in data set [3] worked out at 0.9.

Regarding `CN(C)c1ccc(C2=NN(c3ccc(S(=O)(=O)NC(=S)NC4CCCCC4)cc3)C(c3ccccc3)C2)cc1` (centres undefined), the concentration for half-maximal inhibition (IC50) in data set [2] (read-out: IC50) turned out to be 17.8 nM. Moreover, in the data set on Rattus norvegicus, the Activity was determined as 2.7%. Further, the Rf in data set [3] stood at 0.97.

As for `Cc1ccc(S(=O)(=O)NC(=O)NN2CC3CCCC3C2)cc1` (centres undefined) [GLICLAZIDE], the Activity in the data set on Rattus norvegicus was determined as 25.4%.

Source of the values: ChEMBL document CHEMBL3259600, “Synthesis and biological evaluation of some new pyrazoline substituted benzenesulfonylurea/thiourea derivatives as anti-hyperglycaemic agents and aldose reductase inhibitors” (Eur J Med Chem, 2014).
